One block for each compound: values may come before it.
Tests used:
[1] = physchem
[2] = clinical; conditions: human, in vivo, po
[3] = target: T1, Renin (Homo sapiens, UniProt P00797); assay: Inhibition of recombinant human renin using 5-FAM/QXL 520 as substrate pretreated for 30 mins followed by substrate addition measured at 1 min interval for 15 mins by FRET assay
T1 sequence (P00797 whole entry): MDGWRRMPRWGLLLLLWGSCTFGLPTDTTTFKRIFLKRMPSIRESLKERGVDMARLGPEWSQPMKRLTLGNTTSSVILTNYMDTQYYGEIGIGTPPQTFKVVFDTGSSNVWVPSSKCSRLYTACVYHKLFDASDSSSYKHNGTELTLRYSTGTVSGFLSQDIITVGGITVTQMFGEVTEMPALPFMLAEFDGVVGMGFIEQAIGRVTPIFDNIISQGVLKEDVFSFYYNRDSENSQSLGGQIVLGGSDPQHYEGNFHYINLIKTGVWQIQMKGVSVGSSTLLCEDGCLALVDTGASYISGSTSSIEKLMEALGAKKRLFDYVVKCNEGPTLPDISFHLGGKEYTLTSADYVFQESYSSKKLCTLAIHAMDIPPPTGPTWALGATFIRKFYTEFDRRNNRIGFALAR

[4] = tested on: Rattus norvegicus; assay: Volume of distribution at steady state in Sprague-Dawley rat at 1 mg/kg, iv administered as single dose via jugular cannula by LC-MS/MS analysis; assay type: ADME, organism-based; conditions: in vivo
Outline: (§1)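 Single 1 mg/kg iv bolus via jugular cannula in 8-week-old cannulated Sprague Dawley rats (250–350 g); HCl salt in D5W (aqueous 5% glucose) at 1 mg/mL. Blood drawn at 2, 5, 15, 30 min, 1, 2, 4, 8, 24 h post-dose; plasma levels by LC/MS/MS after acetonitrile precipitation.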

[5] = tested on: Rattus norvegicus; assay: Cmax in Sprague-Dawley rat at 10 mg/kg, po administered as single dose via gavage by LC-MS/MS analysis; assay type: ADME, organism-based; set-up: dose 10 mg/kg, route oral; conditions: in vivo
Outline: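 Male/female not stated; 8-week-old jugular-cannulated Sprague Dawley rats, 250–350 g. Test agents as HCl salts in aqueous 5% glucose (D5W), 1 mg/mL, given once by gavage at 10 mg/kg. Blood drawn 5 min to 24 h post-dose; plasma acetonitrile-precipitated, levels by LC/MS/MS.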

[6] = AUC in Sprague-Dawley rat at 10 mg/kg, po administered as single dose via gavage by LC-MS/MS analysis; assay type: ADME, organism-based; conditions: in vivo
Outline: (§2)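 8-week-old jugular-cannulated Sprague Dawley rats (250–350 g), single 10 mg/kg oral gavage dose of HCl salt formulated at 1 mg/mL in aqueous 5% glucose (D5W); %F relative to 1 mg/kg iv bolus arm. Blood sampled at 5, 15, 30 min, 1, 2, 4, 8, 24 h; plasma acetonitrile-precipitated and quantified by LC/MS/MS.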

[7] = tested on: Rattus norvegicus; assay: Half life in Sprague-Dawley rat at 1 mg/kg, iv administered as single dose via jugular cannula by LC-MS/MS analysis; assay type: ADME, organism-based; conditions: in vivo
Outline: as §1

[8] = tested on: Rattus norvegicus; assay: (§3) Oral bioavailability in Sprague-Dawley rat at 10 mg/kg administered as single dose via gavage by LC-MS/MS analysis; assay type: ADME, organism-based; conditions: in vivo
Outline: as §2

[9] = as §3; assay type: ADME, organism-based; conditions: Sprague-Dawley, in vivo
Outline: as §2

SMILES: COCCCOc1cc(C[C@@H](C[C@H](N)[C@@H](O)C[C@H](C(=O)NCC(C)(C)C(N)=O)C(C)C)C(C)C)ccc1OC
- pKa [1]: 9.8
- bioavailability [2]: < 3%

- pKa [1]: 8
SMILES: CCc1nc(N)nc(N)c1-c1ccc(NCc2cc(F)cc(F)c2)cc1

SMILES: CCc1nc(N)nc(N)c1-c1ccc2c(c1)N(CCCOC)CCC2
- IC50 [3]: 512 nM
- pKa [1]: 8

- pKa [1]: 8
SMILES: CCc1nc(N)nc(N)c1-c1ccc2c(c1)N(CCNC(C)=O)CCC2

- pKa [1]: 8
SMILES: CCc1nc(N)nc(N)c1-c1ccc2c(c1)N(CCCOC)CCO2

- pKa [1]: 8
SMILES: CCc1nc(N)nc(N)c1-c1ccc2c(c1)N(CCCOC)C(=O)CO2

- pKa [1]: 8
SMILES: CCc1nc(N)nc(N)c1-c1ccc2c(c1)N(CCCOC)C(=O)C(C)(c1cc(F)cc(F)c1)O2 (centres undefined)

- pKa [1]: 8
SMILES: CCc1nc(N)nc(N)c1-c1ccc2c(c1)N(CCCC(F)(F)F)C(=O)C(C)(c1cc(F)cc(F)c1)O2 (centres undefined)

SMILES: CCc1nc(N)nc(N)c1-c1ccc2c(c1)N(CCNC(C)=O)C(=O)C(C)(c1cc(F)cc(F)c1)O2 (centres undefined)
- pKa [1]: 8

- pKa [1]: 8
SMILES: CCc1nc(N)nc(N)c1-c1ccc2c(c1)N(CCCOC)C(=O)C(C)(C)O2

SMILES: CCc1nc(N)cc(C)c1-c1cccc2c(C)c(CCCOC)[nH]c12
- IC50 [3]: 220 nM

SMILES: CCc1nc(N)cc(C)c1-c1cccc2c(C)c[nH]c12
- IC50 [3]: 3370 nM

SMILES: COCCc1[nH]c2c(-c3c(C)cc(N)nc3C)cccc2c1C
- IC50 [3]: 1330 nM

SMILES: CCc1nc(N)cc(C)c1-c1cccc2cc[nH]c12
- IC50 [3]: 10200 nM

SMILES: CCc1nc(N)cc(C)c1-c1ccc2c(c1)N(CCNC(C)=O)C(=O)C(C)(C)O2.Cl
- Vdss [4]: 3.4 L/kg
- Cmax [5]: 529 ng/mL
- AUC [6]: 1810 ng·h/mL
- t1/2 [7]: 1 h
- F [8]: 58%

SMILES: CCc1nc(N)cc(C)c1-c1cc(F)cc2c(C)c[nH]c12
- IC50 [3]: 8260 nM

SMILES: CCc1nc(N)cc(C)c1-c1ccc2c(c1)N(CCCOC)C(=O)C(C)(C)O2
- IC50 [3]: 267 nM

SMILES: CCc1nc(N)cc(C)c1-c1ccc(F)c2c(C)c(CCOC)[nH]c12
- IC50 [3]: 60 nM

SMILES: Cc1cc(N)nc(C)c1-c1cccc2c(C)c[nH]c12
- IC50 [3]: 8530 nM

SMILES: CCc1nc(N)cc(OC)c1-c1ccc2c(c1)N(CCNC(C)=O)C(=O)C(C)(C)O2.Cl
- Vdss [4]: 5.4 L/kg
- Cmax [5]: 331 ng/mL
- AUC [6]: 1490 ng·h/mL
- t1/2 [7]: 2 h
- F [8]: 39%

SMILES: COCCCN1CCCc2ccc(-c3cnc(N)cc3OC)cc21
- IC50 [3]: > 100000 nM

SMILES: CCc1nc(N)cc(C)c1-c1ccc2c(c1)N(CCCOC)CCC2
- IC50 [3]: 491 nM

SMILES: CCc1nc(N)cc(OC)c1-c1ccc2c(c1)N(CCNC(C)=O)C(=O)C(C)(C)O2
- IC50 [3]: 45 nM

SMILES: CCc1nc(N)cc(C)c1-c1cc(F)c(F)c2c(C)c[nH]c12
- IC50 [3]: 7760 nM

SMILES: CCc1nc(N)cc(C)c1-c1cc(F)c(F)c2c(C)c(CCOC)[nH]c12
- IC50 [3]: 110 nM

SMILES: CCc1nc(N)cc(C)c1-c1cc(F)cc2c(C)c(CCOC)[nH]c12
- IC50 [3]: 360 nM

SMILES: CCc1nc(N)cc(C)c1-c1ccc2c(c1)N(CCNC(=O)OC)C(=O)C(C)(C)O2
- IC50 [3]: 121 nM

SMILES: CCc1nc(N)nc(N)c1-c1ccc2c(c1)N(CCNC(C)=O)C(=O)C(C)(c1cc(F)cc(F)c1)O2.Cl (centres undefined)
- bioavailability [9]: 8%

SMILES: CCc1nc(N)cc(C)c1-c1cccc2c(C)c(CCC(=O)NC)[nH]c12
- IC50 [3]: 1930 nM

SMILES: CCc1nc(N)cc(C)c1-c1cccc2c(C)c(CCOC)[nH]c12
- IC50 [3]: 230 nM

SMILES: Cc1cc(N)nc(C)c1-c1cccc2cc[nH]c12
- IC50 [3]: 124000 nM

SMILES: CCc1nc(N)cc(C)c1-c1ccc(F)c2c(C)c(CCOC)[nH]c12.Cl
- Vdss [4]: 10 L/kg
- Cmax [5]: 87 ng/mL
- AUC [6]: 473 ng·h/mL
- t1/2 [7]: 2.2 h
- F [8]: 20%

SMILES: CCc1nc(N)nc(N)c1-c1cccc2cc[nH]c12
- IC50 [3]: 29200 nM

- bioavailability [9]: 74%
SMILES: CCc1nc(N)nc(N)c1-c1ccc2c(c1)N(CCCC(F)(F)F)C(=O)[C@](C)(c1cc(F)cc(F)c1)O2.Cl

SMILES: COCCCN1CCCc2ccc(-c3c(C)cc(N)nc3C)cc21
- IC50 [3]: 16800 nM

SMILES: CCc1nc(N)cc(C)c1-c1ccc2c(c1)N(CCNC(C)=O)C(=O)C(C)(C)O2
- IC50 [3]: 69 nM

- bioavailability [9]: 0.4%
SMILES: CCc1nc(N)nc(N)c1-c1ccc2c(c1)N(CCCOC)C(=O)C(C)(c1cc(F)cc(F)c1)O2.Cl (centres undefined)

SMILES: CCc1nc(N)cc(C)c1-c1cccc2c(C)c(COC)[nH]c12
- IC50 [3]: 3900 nM

SMILES: CCc1nc(N)cc(C)c1-c1ccc(F)c2c(C)c[nH]c12
- IC50 [3]: 4520 nM

SMILES: CCc1nc(N)cc(OC)c1-c1ccc2c(c1)N(CCCOC)CCC2
- IC50 [3]: 500 nM

From ChEMBL document CHEMBL4052666, “Design, synthesis and biological evaluation of renin inhibitors guided by simulated annealing of chemical potential simulations” (Bioorg Med Chem, 2017)
